Among the data in ChEMBL document CHEMBL1132194, “Synthesis and dopamine receptor modulating activity of novel peptidomimetics of L-prolyl-L-leucyl-glycinamide featuring alpha,alpha-disubstituted amino acids” (1999) are Change values, retold here.

What all share (type): functional
Assay [1] relates to Rattus norvegicus. As to the kind of experiment: Effect (PLG inhibitor) on apomorphine-Induced rotational behavior in rats at a dose of 1.0 ug/Kg. In outline:
(§1)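 Rats carrying unilateral 6-hydroxydopamine lesions of the substantia nigra; test compound given ip, then apomorphine 0.25 mg/kg ip. Contralateral rotations counted over 10 min and expressed as percentage change from control rotational response; n = 5 per group; significance versus respective control group (p < 0.05, p < 0.01).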

For assay [2], the system named is Rattus norvegicus. As to the kind of experiment: Effect (PLG inhibitor) on apomorphine-Induced rotational behavior in rats at a dose of 0.10 ug/Kg. In outline: as §1
Assay [3] relates to Rattus norvegicus. As to the kind of experiment: Effect (PLG inhibitor) on apomorphine-Induced rotational behavior in rats at a dose of 10.0 ug/Kg. In outline: as §1
For assay [4], the system named is Rattus norvegicus. Kind of assay: Effect (PLG inhibitor) on apomorphine-Induced rotational behavior in rats at a dose of 0.01 ug/Kg. In outline: as §1

Structures are written as SMILES. Where a SMILES comes first, the peptide text is derived from it. [ ]: non-standard residue; d: D form. Ac6c = NC1(C(=O)O)CCCCC1; Ac5c = NC1(C(=O)O)CCCC1; Deg = CCC(N)(CC)C(=O)O; Ac3c = NC1(C(=O)O)CC1

On to `NC(=O)CN1CC[C@@H](NC(=O)[C@@H]2CCCN2)C1=O`, for which the Change with Rattus norvegicus [1] is 75%; with Rattus norvegicus [2], 20%; in the assay on Rattus norvegicus [3], 191%.
On to `NC(=O)C1(N2CC[C@@H](NC(=O)[C@@H]3CCCN3)C2=O)CCCCC1`, for which the Change is listed as 19% with Rattus norvegicus [1], 7% in the assay with Rattus norvegicus [4], 1% in the assay with Rattus norvegicus [2] and -2% in the assay on Rattus norvegicus [3].
With `CCC(CC)(C(N)=O)N1CC[C@@H](NC(=O)[C@@H]2CCCN2)C1=O`, the Change in the assay on Rattus norvegicus [1] is 17%; in the assay on Rattus norvegicus [4], 2%; in the assay on Rattus norvegicus [2] it was -3%; in the assay on Rattus norvegicus [3] it was 8%.
Turning to `NC(=O)C1(N2CC[C@@H](NC(=O)[C@@H]3CCCN3)C2=O)CCCC1`, the Change is listed as 19% in the assay on Rattus norvegicus [1], 4% with Rattus norvegicus [4], -5% with Rattus norvegicus [2] and -4% with Rattus norvegicus [3].
Regarding `NC(=O)C1(N2CC[C@@H](NC(=O)[C@@H]3CCCN3)C2=O)CC1`, the Change is on record as -8% with Rattus norvegicus [1], -6% with Rattus norvegicus [4], 10% in the assay on Rattus norvegicus [2] and 4% with Rattus norvegicus [3].
On to `CC(C)C[C@H](NC(=O)[C@@H]1CCCN1)C(=O)NC1(C(N)=O)CC1` (H-Pro-Leu-[Ac3c]-NH2), for which the Change is 8% with Rattus norvegicus [1], 15% with Rattus norvegicus [4], 18% in the assay on Rattus norvegicus [2] and -7% with Rattus norvegicus [3].
Consider `CC(C)C[C@H](NC(=O)[C@@H]1CCCN1)C(=O)NC1(C(N)=O)CCCC1` (H-Pro-Leu-[Ac5c]-NH2), for which the Change in the assay with Rattus norvegicus [1] is reported as 5%; in the assay with Rattus norvegicus [4], -15%; with Rattus norvegicus [2], -1%; in the assay with Rattus norvegicus [3] it was -26%.
For `CC(C)C[C@H](NC(=O)[C@@H]1CCCN1)C(=O)NC1(C(N)=O)CCCCC1` (H-Pro-Leu-[Ac6c]-NH2), the Change in the assay with Rattus norvegicus [1] was -2%; with Rattus norvegicus [4], -2%; in the assay on Rattus norvegicus [2], 14%; with Rattus norvegicus [3], -25%.
`CCC(CC)(NC(=O)[C@H](CC(C)C)NC(=O)[C@@H]1CCCN1)C(N)=O` (H-Pro-Leu-[Deg]-NH2): the Change worked out at 56% with Rattus norvegicus [1], 6% in the assay with Rattus norvegicus [4], 31% in the assay with Rattus norvegicus [2] and 1% in the assay with Rattus norvegicus [3].
